Screens deposited in PubChem by Broad Institute.
XiGFP reactiv – activators of inactive X chromosome reactivation, primary screen, imaging, XiGFP fibroblasts, GFP high-content imaging, set 2; activation, % at 7.58 µM; hit rate 0.055% among 360,000; XiGFP mouse fibroblasts, % GFP-positive cells imaging, 3 d; cells co-treated with 5-aza-dC sensitizer; scaled so ellipticine positive control = 100%; AID 743238, 2013;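 active = mean normalized replicate activation at least 10% and every replicate at or above 10%; inconclusive = only one of the two criteria met; inactive = mean below 10% and not all replicates reach 10%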
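material = 68-5-11 XiGFP fibroblast line | medium = DMEM plus 5-aza-dC sensitizer | schedule = 3 days compound exposure | benchmarks = positive control ellipticine, 6 µM final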
DENV2 CPE – inhibitors of DENV2 cytopathic effect, primary screen, cell-based, plate reader, single concentration; DENV2-infected cells, cytopathic effect rescue; CPE inhibition, % at 9.99 µM; hit rate 1.7% among 350,000; in the data active = CPE inhibition above about 20%, passing the limit was not always enough; inconclusive = no clear call, values can overlap the other calls; tested in BHK-21 cells
S100A4 inh HTS – inhibitors of S100A4-myosin IIA peptide binding, primary screen, biochemical, fluorescence polarization, TAMRA-MyoIIA peptide; inhibition, % at 10.7 µM; hit rate 0.14% among 360,000; AID 652163, 2013; Protein S100-A4 (Homo sapiens), P26447;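 active = mean inhibition of at least 70% across replicates, with every replicate also reaching that level; inconclusive = mean inhibition reaches 70% but some replicates fall short; inactive = mean inhibition below 70%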
Target sequence (P26447 whole entry, looked up): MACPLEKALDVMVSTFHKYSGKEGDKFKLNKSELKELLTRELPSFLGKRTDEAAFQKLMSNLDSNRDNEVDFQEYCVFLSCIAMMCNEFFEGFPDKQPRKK
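Material: human S100A4 monomer with TAMRA-labelled myosin IIA peptide; buffer or medium: HEPES pH 7.2 with CaCl2, KCl, NaCl, DTT, Triton; compound dosing: one concentration per compound; schedule: 5 min incubation before reading; benchmarks: neutral control DMSO, positive control TFP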
E-selectin induc – E-selectin induction in HUVECs, primary screen, imaging, HUVEC, immunofluorescence imaging, single point; P16581; normalized: neutral wells 0, TNF-alpha wells 100; activation, % at 7.58 µM; hit rate 0.37% among 260,000;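 active = mean E-selectin-positive cell signal at least 10% of the positive control, reached in at least 60% of replicates, without over 20% cell loss; inconclusive = no rule given, readout overlaps actives, possibly toxicity-flagged; inactive = the rest, including those meeting only one limit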
Target sequence (P16581 whole entry, looked up): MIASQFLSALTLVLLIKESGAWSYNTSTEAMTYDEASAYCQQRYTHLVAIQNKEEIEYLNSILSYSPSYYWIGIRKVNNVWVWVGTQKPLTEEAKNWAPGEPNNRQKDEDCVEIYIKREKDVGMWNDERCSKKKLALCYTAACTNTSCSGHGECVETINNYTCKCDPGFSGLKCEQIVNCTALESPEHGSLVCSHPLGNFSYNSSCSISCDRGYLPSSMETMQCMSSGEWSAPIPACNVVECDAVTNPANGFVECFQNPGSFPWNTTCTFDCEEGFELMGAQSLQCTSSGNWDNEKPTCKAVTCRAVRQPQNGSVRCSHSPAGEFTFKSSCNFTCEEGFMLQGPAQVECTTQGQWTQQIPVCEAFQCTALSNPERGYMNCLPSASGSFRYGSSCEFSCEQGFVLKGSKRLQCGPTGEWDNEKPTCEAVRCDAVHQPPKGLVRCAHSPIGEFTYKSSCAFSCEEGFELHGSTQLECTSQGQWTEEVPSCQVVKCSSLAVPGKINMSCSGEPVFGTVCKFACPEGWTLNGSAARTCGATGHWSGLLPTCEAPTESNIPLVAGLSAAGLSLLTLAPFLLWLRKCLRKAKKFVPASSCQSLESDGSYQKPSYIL
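material = human umbilical vein endothelial cells (HUVEC), E-selectin induction | quantity = 3,000 cells/well | medium = EGM-2 growth medium on 0.1% gelatin-coated wells | technique = immunofluorescence imaging | read-out basis = % PE-positive cells | control set = TNF-alpha positive control, DMSO neutral control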
Hits are given with their value; 0 = inactive; ? = inconclusive; - = not tested or not shown. An excerpt weighted towards active compounds, which were near 2% of everything screened.

SMILES | XiGFP reactiv | DENV2 CPE | S100A4 inh HTS | E-selectin induc
CC(C)CC#Cc1ccc2c(c1)O[C@@H](CN(C)C(=O)Nc1ccccc1)[C@@H](C)CN([C@H](C)CO)S2(=O)=O | 0 | 0 | 117.3 | 0
O=C(C[C@H]1CC[C@@H]2[C@H](COC[C@H](O)CN2C(=O)Nc2ccc3c(c2)OCO3)O1)N1CCN(c2ccccc2)CC1 | 0 | 0 | 123 | 0
COCCCN1C(=O)C(CC(=O)NC2CCCCC2)CC(C(=O)N(C(C)C)C(C)C)=C1C (stereo not drawn) | - | 27 | 0 | 0
COc1ccc(Cc2n[nH]c(=S)n2-c2cc(C)ccc2C)cc1OC | 0 | 96 | 0 | 0
COc1ccc(S(=O)(=O)Nc2ccc3c(c2)C(=O)N([C@H](C)CO)C[C@H](C)[C@@H](CN(C)Cc2ccc(C(=O)O)cc2)OCCCC[C@@H](C)O3)cc1 | 0 | 33 | 0 | 0
CSCCC(N=C1NS(=O)(=O)c2ccccc21)C(=O)NCCc1ccccc1 (stereo not drawn) | 0 | 58 | 0 | 0
Cc1noc(C)c1S(=O)(=O)Nc1ccc2c(c1)CC(=O)N([C@@H](C)CO)C[C@H](C)[C@H](CN(C)C(=O)NC(C)C)O2 | 0 | 0 | 0 | 0
CC(=O)OC(C)=O | - | 0 | 78.9 | -
O=C(c1ccncc1)N1C[C@@H]2N[C@H](C1)C2c1ccc(/C=C/c2ccccc2)cc1 (stereo partly drawn) | 0 | 0 | 0 | 0
C[C@@H]1CN([C@H](C)CO)C(=O)c2cccc(NC(=O)c3ccncc3)c2O[C@H]1CN(C)Cc1ccc(Oc2ccccc2)cc1 | 0 | 0 | 0 | 0
C[C@H](O)C#Cc1ccc2c(c1)O[C@H](CN(C)C(=O)C1CCC1)[C@H](C)CN([C@@H](C)CO)S2(=O)=O | 0 | 0 | 0 | 0
Cn1c(=O)c(=O)n(C)c2cc(S(=O)(=O)NCc3ccc(Cl)cc3)ccc21 | 0 | ? | 0 | -
C[C@@H]1CN([C@H](C)CO)C(=O)c2cc(-c3ccccc3F)cnc2O[C@H]1CN(C)Cc1ccc(F)cc1 | 0 | 29 | 0 | 0
CC(C)(C)OC(=O)N1CCC(C(=O)Nc2ccc(C(=O)N3CCCC3)cc2)CC1 | 0 | 0 | 0 | 0
CCCNC(=O)N1CC2(C1)CN(C(=O)CCC)[C@H](CO)c1[nH]c3cc(OC)ccc3c12 | 0 | - | - | -
O=C(C1CCCCC1)N1CC2(C1)[C@H](c1ccccc1)[C@@H](CO)N2C(=O)NC1CCCC1 | 0 | 0 | 0 | 0
C[C@H](CO)N1C[C@H](C)[C@H](CN(C)C)Oc2c(NC(=O)NC3CCCCC3)cccc2C1=O | 0 | 0 | 0 | 0
CN(C)C(=O)c1cccc(-c2ccc3c(c2)[C@H]2[C@H](CCN2C(=O)c2cccnc2)[C@@H](CO)N3)c1 | 0 | 31.1 | - | 0
O=C(N/N=C\c1ccc(O)c([N+](=O)[O-])c1)c1ccccc1-n1cccc1 | 0 | - | - | -
CC(=O)Nc1ccc2c(c1)C(=O)N(C)[C@H]1CC[C@H](CC(=O)Nc3cccc(C(C)C)c3)O[C@@H]1CO2 | 0 | 107.9 | 0 | 0
Cc1ccc(S(=O)(=O)Nc2ccc3c(c2)CC(=O)N([C@@H](C)CO)C[C@@H](C)[C@H](CN(C)S(=O)(=O)c2ccc(Cl)cc2)O3)cc1 | 0 | 48.6 | - | 0
Oc1c(C(Nc2cccc(C(F)(F)F)c2)c2ccncc2)ccc2cccnc12 (stereo not drawn) | 0 | 0 | 0 | 0
Cc1cccc(N(C)c2cc(C)nc3nc(C)nn23)c1 | 0 | 28.7 | 0 | 0
CC(C)Nc1cc(C(C)(C)C)nc2c(-c3ccccc3)cnn12 | 0 | 46 | 0 | 0
COc1ccc(NC(=O)CSc2nnnn2C)cc1S(=O)(=O)N1CCCCC1 | 0 | 0 | 0 | 0
SMILES | XiGFP reactiv | DENV2 CPE | S100A4 inh HTS | E-selectin induc
CNC[C@H]1Oc2ccc(N(C)C)cc2C(=O)N([C@@H](C)CO)C[C@H]1C | 0 | 0 | 0 | 129.1
CC(C)NC(=O)N1CCCCN2[C@H](CO)[C@@H](c3ccc(C#CC4CC4)cc3)[C@H]2C1 | 0 | 39 | 0 | 0
CC(=O)Oc1cccc(N2C(=O)c3cccc4c([N+](=O)[O-])ccc(c34)C2=O)c1 | 13 | 0 | 0 | -
NC(=O)C1CCN(C(=S)c2ccc(-c3ccc(Br)cc3)o2)CC1 | 0 | 0 | 0 | 0
COc1ccc(S(=O)(=O)N(C)C[C@@H]2Oc3c(NC(=O)C4CCCCC4)cccc3C(=O)N([C@H](C)CO)C[C@@H]2C)cc1 | 0 | 20 | 0 | 0
CC(=O)C1=C(O)C(=O)N(CCc2ccccc2)C1c1ccccc1[N+](=O)[O-] (stereo not drawn) | 0 | 31 | 0 | -
O=C(Nc1ccc(F)cc1)N1CC(=O)N2[C@@H](CO)[C@H](c3ccc(C#CC4CC4)cc3)[C@@H]2C1 | 0 | 0 | 0 | 0
Cn1nc(C(=O)N2CCN(c3ccccc3F)CC2)c2c1-c1ccccc1S(=O)(=O)C2 | 0 | 0 | 0 | 0
CO[C@H]1CN(C)C(=O)c2cc(NC(C)=O)ccc2OC[C@@H](C)N(C(=O)Cc2ccccn2)C[C@@H]1C | 0 | 0 | 0 | 0
Cc1nnc(SCC(=O)NC2CCCc3ccccc32)n1-c1ccccc1 (stereo not drawn) | 0 | 83.4 | 0 | -
CCN1CCN(Cc2ccc(NC(=O)c3cc(NC(=O)c4cc(C)on4)cc(OC)c3)cc2C(F)(F)F)CC1 | 0 | 0 | 0 | 0
COc1ccc2c3c([nH]c2c1)[C@H](CO)N(C(=O)Nc1ccc(F)cc1)CC31CCN(C(=O)Nc2ccc3c(c2)OCO3)CC1 | 0 | 61.4 | 0 | 0
OCCN1CCN(Cc2ccc3ccccc3c2)CC1 | 0 | 0 | 0 | 0
CC(C)CN(C(=O)COC(=O)CSc1ccc(Br)cc1)C1CCS(=O)(=O)C1 (stereo not drawn) | 0 | 0 | 0 | 0
CC(C)(C)CC(C)(C)N=C1Nc2cc(Cl)c(Cl)cc2NC12C[C@H]1CCC(=O)N3CC[C@@H](C2)[C@@H]13 (stereo partly drawn) | 0 | ? | 0 | 0
O=C(C[C@@H]1CC[C@H]2[C@@H](COC[C@@H](O)CN2Cc2ccc3c(c2)OCO3)O1)N1CCCCC1 | 0 | 0 | 0 | 0
Cc1noc(C)c1S(=O)(=O)Nc1ccc2c(c1)CC(=O)N([C@H](C)CO)C[C@H](C)[C@@H](CN(C)C(=O)Nc1cccc3ccccc13)O2 | 0 | 0 | 0 | 305.3
CCNC(=O)Nc1ccc2c(c1)C(=O)N(C)[C@H]1CC[C@@H](CC(=O)NC3CCCCC3)O[C@@H]1CO2 | 0 | 27.4 | 0 | 0
